From the RNAGym collection of RNA variant scans (doi:10.1126/science.aae0568)
Variants at the floor of the assay were thinned out.

B1: tRNA (parent)
chain: GUUCCGUUGGCGUAAUGGUAACGCGUCUCCCUCCUAAGGAGAAGACUGCGGGUUCGAGUCCCGUACGGAACG

Variants of: B1
Test: yeast fitness relative to wild type (ratio to wild type); higher = fitter; tRNA-Arg(CCU), competitive growth, 37 C, YPD
Method in brief: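 The tRNA-Arg(CCU) gene variants were made by chemical synthesis with a 3% per-site mutation rate at 69 sites and inserted at the native genomic locus of Saccharomyces cerevisiae. After pooling, the strains were competed in YPD at 37°C for 24 hours in six parallel replicates. Gene amplicons from the start population and each end population were read by 100-nucleotide paired-end sequencing, and Darwinian fitness relative to wild type was taken from genotype frequency changes. Genotypes needed ≥ 100 starting reads, and estimates < 0.5 were set to 0.5.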

Row | Variant | yeast fitness
1 | C4U G6A A15U A20C G25C U35A | ≤ 0.5
2 | C4U A21U C55U | ≤ 0.5
3 | C4U C27U A45C G48A G56C | 0.612
4 | C4U C33A A40U | 0.564
5 | C4U A20U C29U | ≤ 0.5
6 | C4U C24G C30G C31U U35A A36U G44A G63C | 0.654
7 | C4U C11G G56C | ≤ 0.5
8 | C4U A45G U53G | ≤ 0.5
9 | C4U C11A A37C A65C | ≤ 0.5
10 | C4U G23C A40U A42G A45G G51C C61U | ≤ 0.5
11 | C4U G6C U7A | ≤ 0.5
12 | C4U G6A A15U A20C G25C U35A A45U | ≤ 0.5
13 | C4U C11A G12A A42U C49U G51A | ≤ 0.5
14 | C4U C11A U28A C31U G51C G56A | ≤ 0.5
15 | C4U C11U C22G | 0.629
16 | C4U C11G G18A U26C G52C | ≤ 0.5
17 | C4U C11G C29U U59G | ≤ 0.5
18 | C4U G12A A40U A65C | ≤ 0.5
19 | C4U C27G A65U A70G | ≤ 0.5
20 | C4U G9C G18A A21G C24U A37C | 0.694
21 | C4U C22G U28A A36U C66U | ≤ 0.5
22 | C4U A57G | 0.872
23 | C4U A57C | 0.709
24 | C4U C22G A42G | 0.695

Row | Variant | yeast fitness
25 | C4U C22U C62U | 0.62
26 | C4U A21U A42G G50C C66U A70U | ≤ 0.5
27 | C4U A20U C61G | ≤ 0.5
28 | C4U G10A C22G | 0.642
29 | C4U C11G C24A A36U A43C | 0.55
30 | C4U C30A A37U G44C U53A | ≤ 0.5
31 | C4U G12A C27G C34A C49A G68U | ≤ 0.5
32 | C4U A20U | 0.988
33 | C4U C49A A57C A69U | ≤ 0.5
34 | C4U C11G C34U | 0.551
35 | C4U A42G | 0.868
36 | C4U A42C | 0.912
37 | C4U A20U C27G C30G U32C A43G A65C G68C | ≤ 0.5
38 | C4U C11U G25C G41A | 0.706
39 | C4U G12A G39C C49A U64G | 0.544
40 | C4U C11A A65C | 0.538
41 | C4U C5G G12A A14U U54A A57U | ≤ 0.5
42 | C4U C27G A45C | 0.564
43 | C4U A40G U64C | 0.952
44 | C4U C5G C34U U54A | ≤ 0.5
45 | C4U A21G | 1.1
46 | C4U C24G U26A U28G G68C | ≤ 0.5
47 | C4U C29A G52C C55G U59G | 0.656
48 | C4U G17A C33G | ≤ 0.5

Row | Variant | yeast fitness
49 | C4U G23C A40U A42G A45G G51C C61U G63A | ≤ 0.5
50 | C4U C24A U47G U59C | ≤ 0.5
51 | C4U C34A A43U U47C C62G C66A | ≤ 0.5
52 | C4U C46U C49G U59C | ≤ 0.5
53 | C4U C27G C33U A57G | ≤ 0.5
54 | C4U G6A A14C A65U | ≤ 0.5
55 | C4U G12A C46U | 0.728
56 | C4U C34G A69G | ≤ 0.5
57 | C4U C22U | 0.76
58 | C4U C11A C46U U59C | ≤ 0.5
59 | C4U G9C A20G A45G C61A G67A | ≤ 0.5
60 | C4U G23A A40C U54A U59A | ≤ 0.5
61 | C4U C5G G41A A70G | ≤ 0.5
62 | C4U C11A A42G G48C A65U | 0.555
63 | C4U C5U A14C G68A | ≤ 0.5
64 | C4U G25C G68A | 0.976
65 | C4U C5G C29U U32A C33U G67U A70G | 0.54
66 | C4U C24G C61U | 0.555
67 | C4U C11A G67U | ≤ 0.5
68 | C4U G18C G50A | ≤ 0.5
69 | C4U C29A A36C A40U G51A G68C | ≤ 0.5
70 | C4U C30U A57G G68A | 0.525
71 | C4U G10C | 0.625
72 | C4U G12A A45C C49U | ≤ 0.5

Row | Variant | yeast fitness
73 | C4U C5A A15U C34U U54C C62U | ≤ 0.5
74 | C4U G25A A65G | 0.718
75 | C4U C30A G50C G56A C62U G67U | ≤ 0.5
76 | C4U G12A A20G C22U A57G | ≤ 0.5
77 | C4U C29A C31G A42C A45U A69U | ≤ 0.5
78 | C4U C22U C27U G58C | ≤ 0.5
79 | C4U A40U U47C | 0.643
80 | C4U G10A C11G A20G C27G A65U | ≤ 0.5
81 | C4U G23C | 0.716
82 | C4U G17A C22U G68C | ≤ 0.5
83 | C4U C30A G68A | 0.786
84 | C4U C33A A42G | ≤ 0.5
85 | C4U G9A C22A U26A G52C G67A | ≤ 0.5
86 | C4U C24A | 0.574
87 | C4U A43C | 1.01
88 | C4U A43U | 0.963
89 | C4U C5A C61U | 0.719
90 | C4U C29G C30U | ≤ 0.5
91 | C4U C5A G68C | 0.551
92 | C4U C22U A45G C66G | ≤ 0.5
93 | C4U G41C G48A C61A | ≤ 0.5
94 | C4U C31G A40G A45C U53A A70U | ≤ 0.5
95 | C4U C29U G63A | 0.517
96 | C4U A37G G41C C55G | 0.537

Row | Variant | yeast fitness
97 | C4U A42U G67C | 0.676
98 | C4U G18C A20C G39A | ≤ 0.5
99 | C4U G10C C30A G50A | ≤ 0.5
100 | C4U C27A A43U G51C | ≤ 0.5
101 | C4U A36C | 0.542
102 | C4U G12C C60G A70C | ≤ 0.5
103 | C4U C11G C34U G56A | ≤ 0.5
104 | C4U G6C A21C C30G C46G | 0.524
105 | C4U C27G C31G | ≤ 0.5
106 | C4U C46G C61G A65C | 0.588
107 | C4U C27U C31G C55U | ≤ 0.5
108 | C4U C31U C61G | 0.58
109 | C4U A45C C60G | 0.671
110 | C4U C31G C34U A43U | 0.786
111 | C4U C31U C60A | ≤ 0.5
112 | C4U C27U A57C C61U | ≤ 0.5
113 | C4U G18A A21C G48C | ≤ 0.5
114 | C4U G9C C33G U54C | ≤ 0.5
115 | C4U A45C A69U | 0.822
116 | C4U C55A A65U | ≤ 0.5
117 | C4U A40U G68C | 0.68
118 | C4U C11G C34U C55U | ≤ 0.5
119 | C4U A43G C49U G68A | ≤ 0.5
120 | C4U A69G | 0.901

Row | Variant | yeast fitness
121 | C4U G9A C22G A42U | 0.546
122 | C4U C24G A37G | 0.567
123 | C4U C66A G68C | 0.546
124 | C4U A70G | 0.941
125 | C4U C33U G44A | ≤ 0.5
126 | C4U C5G C29U G63A A65G | 0.535
127 | C4U G9C G18A U26G A45C | ≤ 0.5
128 | C4U C11U C33U | 0.575
129 | C4U A21U C24U C27A A37C A40U G67C | ≤ 0.5
130 | C4U C61U | 0.977
131 | C4U C5G C29U U32A C33U | ≤ 0.5
132 | C4U C22U C33U A42C A57G | ≤ 0.5
133 | C4U C11U A45U A57U | 0.655
134 | C4U A21C G67U | ≤ 0.5
135 | C4U C27U C29G A42C C55G | ≤ 0.5
136 | C4U A21G C29G C31U G41A G50C A70C | 0.599
137 | C4U G12A A40U | 0.642
138 | C4U A21G C46A U64C | 0.676
139 | C4U C34U A40C G41A C62U A65U | ≤ 0.5
140 | C4U G12C U28G C62G | ≤ 0.5
141 | C4U C30A | 0.917
142 | C4U A20U U28C C61G | ≤ 0.5
143 | C4U C24G U26A U28G | 0.539
144 | C4U C55U C66A | ≤ 0.5

Row | Variant | yeast fitness
145 | C4U G9A A15U A20C C27A C61G A65C | ≤ 0.5
146 | C4U C5A A40C G68C | ≤ 0.5
147 | C4U A45U C66G | 0.598
148 | C4U G10C G23A U26C U32C A43G U53A | ≤ 0.5
149 | C4U C11A G39A G51A G67C | ≤ 0.5
150 | C4U C11U U13C C33G A40C | ≤ 0.5
151 | C4U A36G A40C G44C | 0.596
152 | C4U C5G U28C A70C | 0.637
153 | C4U C5G A45G | 0.634
154 | C4U C27U G39C G52A G56A | 0.614
155 | C4U C5A | 0.796
156 | C4U C5U | 1.01
157 | C4U G38A U47C | 0.501
158 | C4U C33A A40U G68A | ≤ 0.5
159 | C4U C5G U28C G67C | 0.909
160 | C4U C11A A37C | 0.569
161 | C4U C22G U28A A36U G51A | ≤ 0.5
162 | C4U C22G C29G C31A A69C | ≤ 0.5
163 | C4U C34A G44C | 0.636
164 | C4U G23C U47C C49A G68C | ≤ 0.5
165 | C4U G38C C61U | 0.54
166 | C4U C34U A43C A69U | 0.557
167 | C4U G23A G56C A57G G68A | ≤ 0.5
